Experimental data taken from publication PMC5956897 (Journal of inorganic biochemistry, 2018).

Tests used:
MDA-MB-231 cells [1] = assay: Intracellular ROS detection with DCFH2-DA by flow cytometry; type: cell-based
Summary of the method: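 Cells were seeded at 2.0 × 10⁵ per well and incubated overnight. They were treated for 2 h with test compound (50 μM) in phenol-red-free EMEM with 0.1% DMSO; the H₂O₂ control in PBS ran for 10 min. After PBS washes, cells took up DCFH₂-DA (30 μM) in warm PBS. They were detached with trypsin/EDTA, held on ice, and read by flow cytometry (488 nm excitation, 530/30 nm) within 1 h. n=3, mean ± SDM.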

MDA-MB-231 cells [2] = assay: Cell cycle analysis; type: cell-based; conditions: MDA-MB-231, 10 μM, 12 h
MEL cells = assay: Spectrophotometric hemoglobin quantitation in induced MEL cells; type: cell-based, murine

Row | SMILES | DCF response compared to untreated control (MDA-MB-231 cells [1]; MDA-MB-231, positive control in PBS, 10 min) | G0/1 accumulation (cell cycle arrest) (MDA-MB-231 cells [2]) | ROS/RNS levels (DCF fluorescence) compared to untreated control (MDA-MB-231 cells [1]; MDA-MB-231, 50 μM, 2 h) | effect on hemoglobin production (MEL cells; 0.5 μM or 5 μM, 72 h, without SA) | decrease in intracellular hemoglobin concentrations (MEL cells; 72 h, without SA, statistically significant) | change in intracellular Hb concentrations (MEL cells; with succinylacetone (SA, 1 mM), normalized data)
1 | OO [H2O2, Hydrogen peroxide] | an order of magnitude higher than that of the untreated control |  |  |  |  | 
2 | O=C(N/N=C/c1ccccc1O)c1ccncc1 [SIH, salicyl isonicotinoyl hydrazone] |  | arrest at the G1/S interface | significant decrease of DCF fluorescence | did not have major effects on hemoglobin production | less than 20% | did not result in statistically significant changes
